The target in test [1] is Epidermal growth factor receptor (Homo sapiens, UniProt P00533, L858R/T790M). Nature of the test: Inhibition of EGFR L858R/T790M double mutant (unknown origin) measured after 60 mins by ADP-Glo kinase based luminescence assay.
Test [2] addresses Epidermal growth factor receptor (Homo sapiens, UniProt P00533). Put plainly: Inhibition of wild type EGFR (unknown origin) measured after 60 mins by ADP-Glo kinase based luminescence assay.
Test [3] deals with NCI-H1975. Put plainly: Antiproliferative activity against human NCI-H1975 cells harboring EGFR L858R/T790M mutant assessed as reduction in cell viability incubated for 72 hrs by CCK8 assay. Particulars: NCI-H1975, 72 h. It counts as functional, cell-based. The gist of the method:
(§1)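 Cells kept as monolayers at 37 °C, 5% CO2, seeded 3000-4000/well for 12 h, then exposed to compounds for 72 h. CCK-8 added for 1-2 h at 37 °C, absorbance read at 450 nm. Each dose run in triplicate, experiment repeated at least three times. IC50 taken from dose-response curves.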
A general note: Tetrazolium dyes change colour on reduction, which living cells bring about.

The subject of test [4] is A-431. Nature of the test: Cytotoxicity against human A-431 cells harboring wild type EGFR assessed as reduction in cell viability incubated for 72 hrs by CCK8 assay. It counts as cell-based. Particulars: A-431, 72 h. The gist of the method:
as §1

Test [5] concerns A549. Nature of the test: Antiproliferative activity against human A549 cells harboring KRAS G12S mutant assessed as reduction in cell viability incubated for 72 hrs by CCK8 assay. In kind it is functional, cell-based. Particulars: A549, 72 h. The method, boiled down: as §1
The nature of test [6]: Cytotoxicity against human HBE cells assessed as reduction in cell viability incubated for 72 hrs by CCK8 assay. It counts as cell-based. The method, boiled down:
as §1

In test [7] the test system is ASPC1. Nature of the test: Antiproliferative activity against human ASPC1 cells assessed as reduction in cell viability incubated for 72 hrs by CCK8 assay. In kind it is functional, cell-based. Particulars: ASPC1, 72 h. The gist of the method: as §1
Test [8] deals with NCI-H23. Nature of the test: Antiproliferative activity against human NCI-H23 cells harboring KRAS mutant assessed as reduction in cell viability incubated for 72 hrs by CCK8 assay. In kind it is functional, cell-based. Particulars: NCI-H23, 72 h. The method, boiled down:
as §1

In test [9] the test system is L02. Put plainly: Antiproliferative activity against human L02 cells assessed as reduction in cell viability incubated for 72 hrs by CCK8 assay. In kind it is cell-based. To be noted: L02, 72 h.
Test [10] can be described thus: Selectivity index, ratio of IC50 for human A-431 cells harboring wild type EGFR (unknown origin) to IC50 for human NCI-H1975 cells harboring EGFR L858R/T790M mutant.

Chain of Epidermal growth factor receptor (Homo sapiens, UniProt P00533, L858R/T790M) (P00533 25-1210 T790M/L858R limits assumed): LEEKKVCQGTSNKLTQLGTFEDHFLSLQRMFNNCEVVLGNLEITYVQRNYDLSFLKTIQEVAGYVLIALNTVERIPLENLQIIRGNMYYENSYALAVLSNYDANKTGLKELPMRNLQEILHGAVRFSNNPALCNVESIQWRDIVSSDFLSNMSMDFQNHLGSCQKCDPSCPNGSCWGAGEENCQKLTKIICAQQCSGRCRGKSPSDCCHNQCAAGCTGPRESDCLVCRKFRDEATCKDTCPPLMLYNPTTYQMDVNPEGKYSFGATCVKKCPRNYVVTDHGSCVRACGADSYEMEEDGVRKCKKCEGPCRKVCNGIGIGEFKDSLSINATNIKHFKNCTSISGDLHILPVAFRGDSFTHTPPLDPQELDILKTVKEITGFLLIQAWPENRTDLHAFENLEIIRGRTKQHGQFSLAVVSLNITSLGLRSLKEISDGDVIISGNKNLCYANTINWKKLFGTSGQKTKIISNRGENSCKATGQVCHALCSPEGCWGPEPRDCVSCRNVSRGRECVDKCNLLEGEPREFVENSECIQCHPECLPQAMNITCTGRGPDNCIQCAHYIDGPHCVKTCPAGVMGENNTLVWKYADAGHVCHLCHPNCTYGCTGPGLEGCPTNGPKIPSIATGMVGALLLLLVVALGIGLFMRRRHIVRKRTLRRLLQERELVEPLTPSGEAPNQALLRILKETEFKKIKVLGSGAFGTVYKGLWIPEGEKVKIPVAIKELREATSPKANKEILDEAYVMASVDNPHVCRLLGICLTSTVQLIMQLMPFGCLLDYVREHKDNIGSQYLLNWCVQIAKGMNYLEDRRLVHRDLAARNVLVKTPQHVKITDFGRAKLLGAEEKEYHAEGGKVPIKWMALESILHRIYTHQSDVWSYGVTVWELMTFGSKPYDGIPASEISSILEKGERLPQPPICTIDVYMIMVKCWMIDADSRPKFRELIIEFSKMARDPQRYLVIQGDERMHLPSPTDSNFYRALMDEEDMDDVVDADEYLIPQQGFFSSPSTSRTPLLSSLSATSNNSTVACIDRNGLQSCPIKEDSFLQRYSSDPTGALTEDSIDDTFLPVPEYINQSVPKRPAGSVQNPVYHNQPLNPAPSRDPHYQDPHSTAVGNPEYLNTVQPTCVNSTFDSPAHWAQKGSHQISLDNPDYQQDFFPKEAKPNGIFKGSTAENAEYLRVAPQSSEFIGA
Chain of Epidermal growth factor receptor (Homo sapiens, UniProt P00533) (P00533 whole entry): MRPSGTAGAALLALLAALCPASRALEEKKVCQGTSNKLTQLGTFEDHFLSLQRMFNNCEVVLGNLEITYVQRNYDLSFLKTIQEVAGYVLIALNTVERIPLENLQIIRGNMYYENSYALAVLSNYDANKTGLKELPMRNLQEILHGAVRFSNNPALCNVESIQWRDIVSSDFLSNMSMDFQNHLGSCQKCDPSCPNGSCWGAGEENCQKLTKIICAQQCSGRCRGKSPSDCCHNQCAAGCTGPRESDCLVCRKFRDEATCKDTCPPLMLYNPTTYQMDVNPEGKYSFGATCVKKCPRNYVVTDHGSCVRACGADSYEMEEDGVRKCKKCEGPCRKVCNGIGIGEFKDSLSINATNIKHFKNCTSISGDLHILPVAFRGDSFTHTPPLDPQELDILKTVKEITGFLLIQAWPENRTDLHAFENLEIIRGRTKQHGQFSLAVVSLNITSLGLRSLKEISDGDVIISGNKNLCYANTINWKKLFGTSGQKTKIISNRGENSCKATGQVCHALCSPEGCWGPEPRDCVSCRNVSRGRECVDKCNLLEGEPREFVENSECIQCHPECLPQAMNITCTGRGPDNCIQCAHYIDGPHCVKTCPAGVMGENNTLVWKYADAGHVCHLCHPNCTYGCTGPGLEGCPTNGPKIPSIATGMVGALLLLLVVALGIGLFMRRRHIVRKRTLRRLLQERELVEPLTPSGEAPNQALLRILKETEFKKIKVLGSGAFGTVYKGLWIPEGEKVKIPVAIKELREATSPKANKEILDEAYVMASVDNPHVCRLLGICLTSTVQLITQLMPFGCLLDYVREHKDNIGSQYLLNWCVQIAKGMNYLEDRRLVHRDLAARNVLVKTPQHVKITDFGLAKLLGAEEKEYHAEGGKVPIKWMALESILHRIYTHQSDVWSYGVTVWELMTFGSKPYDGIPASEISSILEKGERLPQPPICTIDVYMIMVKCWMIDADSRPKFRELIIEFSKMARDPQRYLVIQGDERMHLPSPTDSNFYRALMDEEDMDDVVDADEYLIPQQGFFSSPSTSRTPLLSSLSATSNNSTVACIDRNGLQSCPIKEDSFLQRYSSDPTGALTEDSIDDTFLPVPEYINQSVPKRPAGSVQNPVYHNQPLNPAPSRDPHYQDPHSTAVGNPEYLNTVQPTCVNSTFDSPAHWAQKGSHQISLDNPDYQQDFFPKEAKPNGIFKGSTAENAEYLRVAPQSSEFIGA

Usually IC50 stands for the concentration needed to halve the response being measured. With `O=C(NO)c1ccccc1Nc1nc(Nc2ccc(CN3CCOCC3)cc2)ncc1Cl`, the IC50 in [1] was 98.8 nM; in [2] it was 4.5 nM; in test [3], below 78.1 nM; in [4], 2430 nM; in test [5] it was below 78 nM; in test [6], 29100 nM. For the same compound, the values for the IC50 in test [7], in [8] and in test [9] were below 156 nM, 554 nM and below 1250 nM, respectively. The “Ratio IC50” value in test [10] is given as above 31.08.

With `O=C(NO)c1ccccc1Nc1nc(Nc2ccc(OCC(=O)N3CCOCC3)cc2)ncc1Cl`, the IC50 in test [1] worked out at 16 nM; in test [2], 57.3 nM; in test [3], 129 nM; in [4], 670 nM; in test [5] it was 129 nM; in [6] it was 20200 nM. The IC50 stood at 530 nM in [7], 820 nM in [8] and 4810 nM in [9]. Also, the “Ratio IC50” value in test [10] was found to be 5.19.

With `CNC(=O)c1ccccc1Nc1nc(Nc2ccc(OCCCN3CCC(C(=O)NO)CC3)cc2)ncc1Cl`, the IC50 came to 45 nM in [1]; 46.7 nM in test [2]; 156 nM in test [3]; 448 nM in test [4]; 156 nM in test [5]; 8570 nM in test [6]. Moreover, the IC50 is below 156 nM in test [7], 2110 nM in [8] and below 1250 nM in [9]. Also, the “Ratio IC50” value in test [10] came out at 2.88.

Take `CN1CCN(c2ccc(Nc3ncc(Cl)c(Nc4ccccc4C(=O)NO)n3)cc2)CC1`: the IC50 in [1] was 68.8 nM; in test [2], 6.56 nM; in [3] it was below 78.1 nM; in test [4], 253 nM; in test [5], below 78 nM; in test [6], 22600 nM. In addition, the IC50 in test [7] is below 156 nM; in test [8], 217 nM; in [9], below 1250 nM. Besides, the “Ratio IC50” value in test [10] is recorded as above 3.24.

Turning to `CNC(=O)c1ccccc1Nc1nc(Nc2ccc(NC(=O)CN3CCOCC3)c(C)c2)ncc1Cl`, the IC50 in test [1] is 3.89 nM; in test [3], 333 nM.

As to `C=CC(=O)Nc1cc(Nc2nccc(-c3cn(C)c4ccccc34)n2)c(OC)cc1N(C)CCN(C)C` [OSIMERTINIB], the IC50 in [3] was […].

`O=C(CN1CCOCC1)Nc1ccc(Nc2ncc(Cl)c(Nc3ccccc3C(=O)NO)n2)cc1`: the IC50 in test [1] is 113 nM; in test [2] it was 126 nM; in test [3] it was 385 nM; in test [4] it was 1530 nM; in [5], 385 nM; in test [6], above 40000 nM. Further, the IC50 in test [7] came out at 750 nM; in [8], 1740 nM; in [9] it was 2110 nM. Besides, the “Ratio IC50” value in test [10] was 3.98.

Turning to `CN1CCN(CCOc2ccc(Nc3ncc(Cl)c(Nc4ccccc4C(=O)NO)n3)cc2)CC1`, the IC50 came out at 6.82 nM in test [1]; 0.763 nM in test [2]; 822 nM in test [3]; 692 nM in [4]; 203 nM in test [5]; 29800 nM in test [6]. Also, the IC50 in test [7] came out at 244 nM; in test [8], 642 nM; in [9], 1950 nM. The “Ratio IC50” value in test [10] was determined as 0.84.

Take `CNC(=O)c1ccccc1Nc1nc(Nc2ccc(CN3CCC(C(=O)NO)CC3)cc2)ncc1Cl`: the IC50 in test [1] is 117 nM; in [2], 1.09 nM; in [3], 245 nM; in [4] it was 1160 nM; in [5], 245 nM; in test [6], 15900 nM. Moreover, the IC50 is 374 nM in [7], 8420 nM in test [8] and 1280 nM in [9]. In addition, the “Ratio IC50” value in [10] came to 4.72.

For `CNC(=O)c1ccccc1Nc1nc(Nc2ccc(N3CCC(C(=O)NO)CC3)cc2)ncc1Cl`, the concentration for half-maximal inhibition (IC50) is 49.9 nM in test [1]; 119 nM in test [2]; 329 nM in test [3]; 127 nM in test [4]; 329 nM in test [5]; 12600 nM in test [6]. Moreover, the IC50 in [7] turned out to be 499 nM; in test [8] it was 1540 nM; in test [9] it was 1730 nM. Moreover, the “Ratio IC50” value in [10] worked out at 0.39.

Take `CCOC(=O)c1ccccc1Nc1nc(Nc2ccc(OCC(=O)N3CCOCC3)cc2)ncc1Cl`: the IC50 in [1] was determined as 0.245 nM; in test [2], 32 nM; in test [3], 2900 nM; in test [9], 30200 nM.

Take `O=C(NO)c1ccccc1Nc1nc(Nc2ccc(N3CCOCC3)cc2)ncc1Cl`: the IC50 in [1] was 116 nM; in [2], 169 nM; in test [3] it was 109 nM; in test [4] it was 1580 nM; in test [5], 109 nM; in test [6], above 40000 nM. Moreover, the figures for the IC50 in test [7], in [8] and in test [9] were 1410 nM, 801 nM and 2190 nM, respectively. Besides, the “Ratio IC50” value in test [10] is reported as 14.46.

Take `O=C(O)c1ccccc1Nc1nc(Nc2ccc(OCC(=O)N3CCOCC3)cc2)ncc1Cl`: the IC50 is 199 nM in [1], 81.4 nM in test [2], above 10000 nM in [3] and 15500 nM in test [9].

On to `O=C(COc1ccc(Nc2ncc(Cl)c(Nc3ccccc3C(=O)NO)n2)cc1)NO`, for which the IC50 in test [1] is 65.4 nM; in [2], 50.2 nM; in test [3] it was 1110 nM; in [4], 2060 nM; in test [5], 1110 nM; in test [6] it was above 40000 nM. Besides, the IC50 in test [7] was found to be 1580 nM; in [8], 6400 nM; in test [9], 7870 nM. Besides, the “Ratio IC50” value in test [10] was 1.86.

On to `O=C(NO)c1ccccc1Nc1nc(Nc2ccc(OCCCN3CCOCC3)cc2)ncc1Cl`, for which the IC50 in test [1] stood at 64.8 nM; in test [2] it was 1.25 nM; in test [3], 321 nM; in [4] it was 1400 nM; in test [5], 321 nM; in test [6] it was 26500 nM. The half-inhibitory concentration (IC50) in test [7] stood at 1230 nM; in [8], 665 nM; in test [9] it was 1730 nM. In addition, in [10], the “Ratio IC50” value is 4.38.

(Values after ChEMBL document CHEMBL4831496, “Noncovalent EGFR T790M/L858R inhibitors based on diphenylpyrimidine scaffold: Design, synthesis, and bioactivity evaluation for the treatment of NSCLC” (Eur J Med Chem, 2021).)
